Experiment: Toxicity liver stage against HepG2, at 10uM
Format: cell-based
Set-up: test concentration 10 uM, cell line HepG2-A16-CD81EGFP
Details: human, HepG2-A16-CD81EGFP cells; read-out: INHIBITION
Outline: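 Uninfected HepG2-A16-CD81EGFP cells, 3 × 10^3 per well, 1536-well, plated on prespotted compound at 10 μM final, parasite-free screening media added to match infected plates; puromycin 10 μM positive, DMSO 0.5% negative; run in parallel with 48 h PbLuc assay at 37 °C, 5% CO2; viability by CellTiter-Glo luminescence, normalized to controls.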

Structure (SMILES) | cytotoxicity at 10 µM [%]
COc1ccc(Nc2c[nH]c(=O)[nH]c2=O)cc1 | 14.2
O=C1CO[C@H]2CN(S(=O)(=O)c3ccccc3)C[C@H]2N1c1ccccc1 | -2.6
O=C1N[C@@H]2CCN(C(=O)C3CC3)[C@@H]2C(=O)N1c1ccc(F)cc1 | -1.8
O=C1N[C@@H]2CCN(C(=O)c3ccccc3)[C@@H]2C(=O)N1Cc1ccccc1 | -1.84
CNC(=O)c1cnc2c(C)csc2c1 | -22.3
O=C(Cc1csc(-c2ccccc2Cl)n1)NCc1cccc(C(=O)O)c1 | -3.67
O=C1CCC2(CCN(Cc3ccsc3)CC2)N1Cc1ccccc1 | 0.552
O=C([C@H]1CCCO1)N1CCC2(CC1)C(=O)N(CC1CC1)c1ccccc12 | 8.5
CN(C)CCN1CCN(C)C2(CCN(c3nccs3)CC2)C1=O | -1.92
Cc1nnc([C@H]2C[C@H]3OCC[C@H]3N(S(=O)(=O)CC(C)C)C2)o1 | -5.27
O=C(C1CC=CC1)N1CC[C@@H]2O[C@@H](COCC3CCOCC3)CC[C@@H]21 | 5.51
CC1CCN(S(=O)(=O)c2cccn(CC(=O)N3CCOCC3)c2=O)CC1 | 2.11
O=C(CCCC(=O)NCc1cccc(Br)c1)NCCN1CCCC1 | -7.47
COc1cc(-c2n[nH]c(CO)n2)cc(OC)c1OC | -4.91
Cc1noc(C)c1C(=O)N[C@@H]1CCC[C@@H](Oc2ccccc2)[C@@H]1O | 4.72
CN(CCc1ccccc1)Cc1c(C2CCOCC2)[nH]c2ncccc12 | 4.21
CS(=O)(=O)N1CCCC(n2nnn(-c3ccccc3)c2=O)C1 (stereo unspecified) | -6.17
COCCNC(=O)C1(CCCc2cccnc2)CCCN1C (stereo unspecified) | 20.1
CCCC(=O)N1CCCC(C(=O)c2cnn(-c3ccc(F)cc3)c2N)C1 (stereo unspecified) | 4.67
O=C(O)CCCC(=O)NCC1(O)CCN(c2ccnc3cccnc23)C1 (stereo unspecified) | 5.09
CN(C)c1nccnc1C1CCN(C2CCCCC2O)CC1 (stereo unspecified) | 8.12
O=C1CCC[C@]2(CN(S(=O)(=O)N3CCCCC3)C[C@H]2c2cccnc2)N1 | -0.217
CC(C)(C)NC(=O)C1(Cc2ccccc2-c2ccncc2)CCOCC1 | -6.99

Structure (SMILES) | cytotoxicity at 10 µM [%]
COCC(=O)N1CCC(c2csc(NC(C)=O)n2)CC1 | -28.6
CC(=O)N1CCC(Cc2cnc(-n3ccnc3)cn2)CC1 | -38.8
Cc1nc(Nc2nnc(C)s2)cc(C2CCCN2c2ccncc2)n1 (stereo unspecified) | -9.99
COCCC(=O)N1CCCC1c1nccc(C)n1 (stereo unspecified) | -19.2
C=Cn1ncc(CN2CCc3nc(-c4ccncc4)nc(O)c3C2)c1C | -4.45
CN(C)Cc1ccnc(C2CN(CCc3ccccc3)CCO2)n1 (stereo unspecified) | -16.5
C[C@]1(O)CN(Cc2cccc(C(=O)O)c2)CC[C@@H]1Oc1cccc(F)c1 | -5.64
CCCn1cc(C(=O)N2CCCC(Cc3nccs3)C2)cn1 (stereo unspecified) | -11.4
CCCc1cc(C(=O)NC(c2ccccc2)c2n[nH]c(C)n2)[nH]n1 (stereo unspecified) | 2.99
O=C(NCc1ccnc(OCC(F)(F)F)c1)NCC1CCOC1 (stereo unspecified) | -3.22
COc1c(C(=O)NC(C)Cc2ccccc2Cl)c(C)nn1C (stereo unspecified) | -0.686
O=C(c1cc[nH]n1)N1CCN(C(c2ccccc2)C(F)(F)F)CC1 (stereo unspecified) | -6.36
C(=C\c1ccccc1)/CNCC1CCc2nncn2C1 (stereo unspecified) | 16.8
CN1CCN(C)C(CNC(=O)N(C)Cc2ccccc2Cl)C1 (stereo unspecified) | 0.339
Cc1ccc(CNC(=O)c2ccc(=O)n(C)n2)c(OCC2CC2)c1 | -5.92
CC(NCc1nnc2n1CCCC2)c1nc(-c2cccs2)no1 (stereo unspecified) | -39.5
COc1ccc(CN(C)C(=O)CN2CC(n3cc(C)cn3)C2)cc1F | 1.59
Cc1ccc2c(c1)C(NCc1ccccn1)CC2 (stereo unspecified) | 5.47
O=C(OCCNc1ncccn1)c1ccc(Br)s1 | -2.64
Cc1ccc(C(C)(O)CNC(=O)CCn2ccnc2C(C)C)o1 (stereo unspecified) | 8.53
O=C(c1ccoc1)N(Cc1cccnc1)C1CC1 | -13.2
Cc1ccc(C(=O)NCc2cccnc2-n2cncn2)cc1S(C)(=O)=O | 4.5
Cc1cnn(CC2CCCN2C(=O)CCc2c(C)noc2C)c1 (stereo unspecified) | -5.81

Structure (SMILES) | cytotoxicity at 10 µM [%]
Cc1noc(C(C)N2CCN(CCC(=O)N3CCOCC3)CC2)n1 (stereo unspecified) | -0.0308
COCCOCCNC(=O)C(C)Oc1ccccc1C(F)(F)F (stereo unspecified) | 0.295
CC(NCCN1CCN(C(=O)C2CCCC2)CC1)c1cnn(C)c1 (stereo unspecified) | -4.59
Cc1ccc(CN(C(=O)C(C)S(C)(=O)=O)C2CC2)cc1C (stereo unspecified) | 3.28
COc1cccc2c1N(Cc1noc(C3CC3)n1)CCC2 | -5.59
N#Cc1c(N2CCCN(C3CCOCC3)CC2)nc2ccccn12 | 14.7
CC1CCC(NC(=O)NCC(C)(C)CCS(C)(=O)=O)CC1 (stereo unspecified) | 9.61
COc1c(C)cnc(CN2CCCC(c3noc(C4CC4)n3)C2)c1C (stereo unspecified) | -1.62
Cc1ccc(S(=O)(=O)N(CC2CCOC2)C2CC2)cc1N(C)C (stereo unspecified) | -9.77
COc1c(C(=O)N2CCC(COCc3ccccc3)C2)c(C)nn1C (stereo unspecified) | 7.39
CC(C)C(NC(=O)NCc1cccnc1N(C)C)c1cccs1 (stereo unspecified) | -1.86
CCCc1nnc(NC(=O)N2CCCC(NC(C)=O)C2)s1 (stereo unspecified) | 5.41
CSCCC(C)NC(=O)CCN1C(=O)CCc2cc(F)ccc21 (stereo unspecified) | 6.79
CC(=O)c1ccc(CNC(=O)c2c(C)cc(C)cc2C)nc1C | 9.31
Cc1ccc(CNC(=O)N2CCCCC2CCNS(C)(=O)=O)cc1 (stereo unspecified) | -0.524
Cc1nn(C)c(C)c1C(=O)N1CCOCC1CC(=O)c1ccco1 (stereo unspecified) | -11.4
COc1cc(-c2cc(N)ncn2)cc(OC)c1OC | -5.11
O=C1CCCN1C1CCN(S(=O)(=O)CCOc2ccc(F)cc2)CC1 | 5.94
CC(C)Nc1cc(N2CCCC3(CN(C)C(=O)O3)C2)ncn1 (stereo unspecified) | -53
O=C1COc2ccccc2N1CCCn1cnnn1 | 6.05
CC(c1ccco1)N(C)Cc1cccc(C(=O)Nc2nccn2C)c1 (stereo unspecified) | -7.33
Cc1cccc(C(C(=O)NCCc2nc(C)cc(=O)[nH]2)N(C)C)c1 (stereo unspecified) | -6.24
CC(C)c1nc(CN(C)C(=O)[C@H](N)Cc2ccc(Cl)cc2)cs1 | -154

Structure (SMILES) | cytotoxicity at 10 µM [%]
O=C(c1cnc(O)cn1)N1CCCC1c1nc2cc(F)ccc2[nH]1 (stereo unspecified) | 7.72
c1ccc(CN2CCC(NCCSc3cnn[nH]3)CC2)cc1 | -5.16
Cc1ccc(C(N)=O)c(N2Cc3cnc(C(C)(C)C)nc3C2)n1 | 8.05
Cc1cc(C)c2nc(CNC3CCCNC3=O)cc(O)c2c1 (stereo unspecified) | 5.84
C[C@@H]1CN(c2ccc(Cl)cn2)CC[C@@]1(O)C1CCOCC1 | -2.54
COc1cc(-n2ccnc2-c2ccc(C(=O)O)s2)ccc1NC(C)=O | 2.74
O=C(Nc1cnc2n1CCCC2)c1cccc(-n2cnnc2)c1 | -4.34
CCc1cc(-c2cc[nH]n2)nc(N2CCOCC2)n1 | 7.04
Cc1cc(C)nc(N2CCCC(c3nccn3CCCN(C)C)C2)c1 (stereo unspecified) | -7.97
COc1cccc(C(C(=O)O)N2CCSCC2)c1F (stereo unspecified) | -12.9
CCCC1(CO)CCCN(C(=O)CN2CCN(CC)CC2)C1 (stereo unspecified) | 0.854
Cc1noc(-c2ccc(N3CCN(Cc4ncccc4C)CC3)nc2)n1 | -3.35
COCc1ncc(CN2CC[C@@H](NC(=O)c3cccnc3)[C@H](O)C2)cn1 | -7.28
O=C(c1ccc(C2CCCN2C(=O)c2ccoc2)s1)N1CCOCC1 (stereo unspecified) | -156
c1coc(-c2nnc(CN3CCCC3Cn3cncn3)o2)c1 (stereo unspecified) | -5.46
CCOCC(=O)N1CSCC1C(=O)N(C)Cc1ccco1 (stereo unspecified) | -11
Cc1nn(C)c(C)c1C1CCCN1C(=O)c1ccc(N(C)C)nc1 (stereo unspecified) | -7.19
CS(=O)(=O)N1CCN(C(=O)CCn2cccn2)CC1 | -8.39
CC(=O)N1CCN(C(=O)c2csc(-c3ccc(C)cc3C)n2)CC1 | -18.8
Cc1csc(N2CCCN(C(=O)C(C)n3cncn3)CC2)n1 (stereo unspecified) | -3.6
O=C(Nc1nccs1)NC1CCN(Cc2ccccn2)CC1 | -5.72
c1coc(-c2noc(CN3CCCCC3Cn3cncn3)n2)c1 (stereo unspecified) | -0.915
Cc1cnn(CC2CCCCN2CCS(C)(=O)=O)c1 (stereo unspecified) | -13.7

Structure (SMILES) | cytotoxicity at 10 µM [%]
Cc1nc(C)n(CC2CCCN2Cc2nc(C)c3ccccc3n2)n1 (stereo unspecified) | -12.4
Cc1cnn(CC2CCCN2C(=O)Cc2ccc(C)nc2)c1 (stereo unspecified) | -1.64
Cc1cc(C)n(C2CN(CC(=O)NC(C3CC3)C3CC3)C2)n1 | -9.8
CN(C)c1ccc(NC(=O)NCc2cccnc2N(C)C)cn1 | -20.9
O=C(NCc1ccccn1)NCc1ccc(Cl)s1 | -7.52
CCc1nc(CN2CCCN(C(=O)CC3CCCC3)CC2)cs1 | -25.2
O=C1NCCN1C1CCN(Cc2nc(-c3ccoc3)no2)CC1 | -9.06
O=C(NCCN1CCCc2ccccc21)c1scnc1Cl | -3.41
O=C(NCC(=O)N1CCCCC1)c1ccoc1 | -6.07
CC(C)c1cc(NC(=O)CN2CCC(N3CCNC3=O)CC2)on1 | -10.7
CN(C)c1ncc(-c2cccc(C(N)=O)c2)c(C2CNCCO2)n1 (stereo unspecified) | -2.77
Cc1nc(C2CCNC2)nc2c1CCC(=O)N2C (stereo unspecified) | 3.77
O=C1CCCC2(CCN(C(=O)c3ccccn3)CC2)N1 | 3.03
Cn1nnc2c1CCN(Cc1ccncc1)C2COCc1ccccc1 (stereo unspecified) | -134
COCC1CC2(CCN(C(=O)c3ccco3)CC2)CN1C(C)C (stereo unspecified) | 4.71
CN(C)c1cc(NCc2cnc3n2CCN(CC2CC2)CC3)ncn1 | -2.57
O=C(c1cnc2n1CCN(Cc1ccccc1)C2)N1CCCC1 | -73.9
Cc1ccc(N2CCCC3(COCCN(c4ccccn4)C3)C2)nn1 (stereo unspecified) | -119
O=C1CC[C@H]2[C@@H](CCN2Cc2ccco2)N1 | 2.82

From ChEMBL document CHEMBL4513216, “Probing the Open Global Health Chemical Diversity Library for Multistage-Active Starting Points for Next-Generation Antimalarials” (ACS Infect Dis, 2020)
